High-throughput results: PubChem, Johns Hopkins Ion Channel Center
KCNQ1 block = human KCNQ1 channel inhibition | AID 2642 | P51787 | CHO-K1 KCNQ1, FluxOR thallium flux fluorescence; hits give high values | hit rate 1.3% among 310,000 | B-score at 10 µM;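 active = compounds whose thallium flux B-score, printed positive for inhibition, exceeds three library SD while starting fluorescence stays within three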;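 note: channel opened by potassium depolarization with thallium stimulus after 20 min compound exposure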
KCNK3 inh = human KCNK3 channel inhibition, primary screen; O14649; CHO-KCNK3 thallium flux, FluxOR fluorescence; hits give low values; B-score at 10 µM; hit rate 0.84% among 340,000;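 active = B-score under library mean minus 4 SD, starting fluorescence ratio at most library mean plus 5 SD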;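 note: more negative B-score means stronger inhibition of thallium flux through KCNK3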
hERG rescue = shields human hERG channel from block by proarrhythmic agents; CHO-hERG, FluxOR thallium flux, dofetilide IC70 present; AID 1511; activation (rescue from dofetilide block), less the hit threshold, % at 10 µM; Q12809; hit rate 0.51% among 310,000;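 active = activation above the mean of controls blocked by dofetilide plus 5 SD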;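 note: thallium influx through hERG after potassium depolarization seen as dye fluorescence rise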
KCNK9 inh = inhibitors of human KCNK9 two-pore domain potassium channel; Q9NPC2; HEK293 KCNK9, FluxOR thallium flux fluorescence; hits give low values; B-score at 10 µM; hit rate 1.2% among 310,000;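 active = ratio B-score over 3 SD below the library mean, with starting fluorescence within 5 SD of its mean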;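 note: negative B-score means less thallium flux so channel inhibition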
Target sequence (Q9NPC2 whole entry, looked up, the tested form may be a part): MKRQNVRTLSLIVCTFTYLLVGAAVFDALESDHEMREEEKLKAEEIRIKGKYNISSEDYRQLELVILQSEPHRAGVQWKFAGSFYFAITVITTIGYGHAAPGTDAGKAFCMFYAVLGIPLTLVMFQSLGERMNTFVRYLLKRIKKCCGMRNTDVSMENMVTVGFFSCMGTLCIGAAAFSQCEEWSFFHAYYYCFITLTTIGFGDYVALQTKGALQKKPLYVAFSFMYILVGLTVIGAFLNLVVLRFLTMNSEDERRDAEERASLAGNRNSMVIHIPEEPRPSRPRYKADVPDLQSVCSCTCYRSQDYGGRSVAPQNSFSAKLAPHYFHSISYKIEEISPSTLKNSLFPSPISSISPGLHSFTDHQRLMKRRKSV
KCNQ1 pot = potentiates or activates the human KCNQ1 potassium channel | P51787 | CHO-K1 KCNQ1, thallium flux FluxOR fluorescence; hits give high values | B-score at 10 µM | hit rate 0.35% among 310,000;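 active = fluorescence ratio B-score, a plate-corrected score, at least three library SD, with initial intensity B-score within 5 SD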
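System: CHO-K1 cells stably expressing KCNQ1 / Medium: assay buffer for compound exposure, DMSO matched across wells / Reagent: thallium- and potassium-containing depolarizing buffer / Compound: one concentration, matched DMSO / Incubation: 20 min compound pretreatment at room temperature / Measured by: kinetic FluxOR fluorescence, 10 s baseline plus 110 s post-stimulus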
* = called active by the depositor; i = inactive; x = not tested or not shown. A selection: hits, their analogues and other compounds. The true share with any hit is near 3.1%.

SMILES	KCNQ1 block	KCNK3 inh	hERG rescue	KCNK9 inh	KCNQ1 pot
CCc1cccc(NC(=O)C2CCCN(S(=O)(=O)c3cccs3)C2)c1 (stereo not drawn)	i	i	-9.3	i	i
CCCCN(C)CC(O)Cn1cc(/C=C/C(=O)c2cccs2)c2ccccc21 (stereo not drawn)	8*	i	-31.7	i	i
C=CCC[C@H](Cc1ccc(F)cc1)C(=O)OC[C@@H](Cc1c[nH]c2ccccc12)NC(=O)[C@H](CC=C)CC(=O)N(CCO)Cc1ccccc1	x	i	x	x	x
O=C(NCc1ccccn1)c1cc(-c2ccc(Cl)cc2)oc1C(F)(F)F	i	i	-12.5	-7.36*	i
Cc1ccc(Oc2c(C(N)=O)cc([N+](=O)[O-])cc2[N+](=O)[O-])cc1	6*	i	-15.1	i	i
COC(=O)[C@H]1C[C@@H](c2ccccc2)[C@H](C)C1(C)C	x	i	x	x	x
CCCCCCCc1n[nH]c(=S)n1Cc1ccccc1	i	i	-7.6	i	i
O=C(C[n+]1ccc(-c2cc(C(=O)Nc3cccc(C(F)(F)F)c3)c3ccccc3n2)cc1)c1cccc([N+](=O)[O-])c1	7*	i	-20.2	i	i
Cc1ccc(/C=C2\SC(=S)N(/N=C/c3cc([N+](=O)[O-])ccc3O)C2=O)o1	6*	i	-3.4	i	i
Cc1ccc(-c2cn(-c3ccccc3)c3[n+]2CCCS3)cc1	i	i	-20.0	i	i
COC(=O)c1cc(S(=O)(=O)NCC2CCN(CCc3ccc(OC)cc3)CC2)c[nH]1	i	i	-6.4	i	i
CNC(=O)c1ccccc1NC(=O)c1ccc(C)c(S(=O)(=O)N2CCCCC2)c1	i	i	8.7*	i	i
COc1cccc(C(C)NC(=O)Nc2cccc(C(F)(F)F)c2)c1 (stereo not drawn)	i	i	-7.4	-6.79*	i
Cc1ccc(NC(=O)CSc2ncc3ccccn23)cc1C	i	i	5.9*	i	i
Cc1ccc(S(=O)(=O)N(C)CC(O)Cn2c3ccccc3c3ccccc32)cc1 (stereo not drawn)	i	i	0.9	i	i
CN(c1cccc(NC(=O)CN(c2ccc(Cl)c(Cl)c2)S(=O)(=O)c2ccccc2)c1)S(C)(=O)=O	i	i	-13.7	i	i
Cc1ccccc1C(=O)N(Cc1cccs1)C1CCS(=O)(=O)C1 (stereo not drawn)	i	i	-5.4	i	i
CC(=O)Nc1ccc(S(=O)(=O)N2CCN(c3cc(C)nc4ccccc34)CC2)cc1	i	i	-6.3	i	i
CCc1nnc(NC(=O)CSc2nnc(-c3ccoc3C)n2-c2cccc(C)c2)s1	i	i	-1.8	i	i
O=C(c1ccc(OCCN2CCCCC2)cc1)c1c(-c2ccc(O)cc2)sc2cc(O)ccc12	9*	i	-29.4	i	i
COC(=O)[C@@H](NCc1cccc(CN([C@H](C(=O)OC)C(C)C)S(C)(=O)=O)c1)C(C)C	i	i	-3.4	i	i
S=C(NCCN1CCOCC1)Nc1cccc(Cl)c1	i	i	-7.9	i	i
O=C(CN1CCN(c2cccc(C(F)(F)F)c2)CC1)N(C1CCCC1)C1CCS(=O)(=O)C1 (stereo not drawn)	x	-8.73*	x	x	x
CN1CCN(C(=O)c2cc3ccccc3cc2O)CC1	x	i	x	x	x
CCCCCCCCC1=NCCc2c1[nH]c1ccccc21	8*	i	-23.3	i	i
SMILES	KCNQ1 block	KCNK3 inh	hERG rescue	KCNK9 inh	KCNQ1 pot
O=C(NC(=S)N1CCc2ccccc21)c1ccc(Br)o1	i	i	11.6*	i	81*
CC(C)(C)c1ccc(S(=O)(=O)N2CCN(C(=O)C3CCC3)CC2)cc1	i	i	-0.7	i	i
N#CC1=C(N)Oc2ccc3ccccc3c2C1c1cccnc1 (stereo not drawn)	i	i	4.9*	i	i
COc1cc(C(=S)N2CCN(c3cccc(Cl)c3)CC2)ccc1O	i	i	5.8*	i	i
Cc1ccc(OCC(O)CNC2CCCC2)cc1C (stereo not drawn)	i	i	-6.5	i	i
CN(C1=C(N2CCCCC2)C(=O)c2ccccc2C1=O)c1ccccc1	i	i	-10.2	-14.9*	i
Cc1cc(C(=O)OC(C(=O)Nc2cccc(C(F)(F)F)c2)c2ccccc2)c(C)o1 (stereo not drawn)	9*	i	-5.1	i	i
CC(=O)N1CCc2cc(S(=O)(=O)N3c4ccccc4CC3C)ccc21 (stereo not drawn)	i	i	5.4*	i	i
CCCN(C(=O)c1cn(-c2ccccc2)nc1-c1ccc(OC)cc1)C1CCS(=O)(=O)C1 (stereo not drawn)	i	i	-0.9	i	8*
CN1C(=O)c2cccc3c(N(C)C)ccc(c23)C1=O	6*	i	-16.4	i	i
